Measurements gathered from unrelated publications.
Protocols differ between the studies behind these lines.
Target: RAC-gamma serine/threonine-protein kinase (AKT3, Homo sapiens, UniProt Q9Y243)

For `O=c1nc(-c2ccccn2)sc2ccccc12`, the remaining binding was 100% (binding; competition with immobilised ligand; 1 µM).
The remaining activity of `CC(C)(O)[C@H]1CC[C@H](Nc2ccc3ncc(-c4cccc(C(F)(F)F)c4)n3n2)CC1` is reported as 96.5% (enzyme activity; inhibitor; 1 µM).
`Cc1ccc(Nc2nccc(N(C)c3ccc4c(C)n(C)nc4c3)n2)cc1S(N)(=O)=O` gave a remaining activity of 93.3% (enzyme activity; inhibitor; 0.5 µM).
With `Cn1c2c(Cl)c(Cl)ccc2c2cn[nH]c(=O)c21` the ΔTm was 0.1 °C (thermal stability; DSF; 10 µM).
With `Cc1c(NC(=O)c2cc(C(N)=O)nc3cc(F)ccc23)c(C(F)(F)F)nn1Cc1ccc(C(C)(C)C)cc1` the remaining binding was 100% (cell-free assay; competition with immobilised ligand; 1 µM).
The remaining signal of `CCN(CC)CCNC(=O)c1c(C)[nH]c(/C=C2\C(=O)Nc3ccc(F)cc32)c1C` is reported as 71.7% (cell-free assay; 0.5 µM).
The remaining activity of `CCCOc1ccc(OC)c(F)c1C(=O)c1ccc(C(=O)N[C@@H]2CNC[C@H]2NC(=O)c2ccc3[nH]ncc3c2)cc1` is reported as 97% (enzyme activity; inhibitor; 50 nM).
`Cc1cnc(NC2CCOCC2)nc1-n1cnc(C(=O)NC(CN)c2cc(F)cc(Cl)c2)c1` (stereo not shown) has a remaining activity of 78% (enzyme activity; inhibitor; radiometric; 1 µM).
For `CC(C)(C)c1nc2c(s1)c1nc(N)ncc1c1ccc(NS(=O)(=O)c3c(F)cccc3F)c(F)c12`, the remaining activity was 89% (enzyme activity; inhibitor; radiometric; 1 µM).
`CO[C@@H](C)c1c(Nc2ccc([C@@H](N(C)C(=O)C3CCS(=O)(=O)CC3)C(F)(F)F)cc2)cnc2cc(Cl)nn12` gave a remaining binding of 65% (cell-free assay; competition with immobilised ligand; 1 µM).
`CCC1(CC)NC(=O)c2c(c3ccc(Cl)c(Cl)c3n2C)C1C#N` (stereo not shown) gave a ΔTm of 0.1 °C (thermal stability; DSF; 10 µM).
`CN1CC(Oc2cnc(C#N)cc2-c2ccn3nc(NC(=O)C4CC4)cc3c2)C1` gave an inhibition of 7% (enzyme activity; inhibitor; 1 µM).
With `C[C@@H]1CCN(C(=O)CC#N)C[C@@H]1N(C)c1ncnc2[nH]ccc12` the remaining signal was 85.8% (cell-free assay; inhibitor; 0.5 µM).
With `COc1cc(Cl)c(C(=O)N[C@@H](CN[C@H]2CC[C@@H](N)CC2)Cc2ccc(C#N)cc2)cc1-c1ccc(CN[C@H](C)c2ccc(C)cc2)o1` the remaining activity was 97% (enzyme activity; inhibitor; 1 µM).
`COc1cc2ncnc(Nc3ccc(Oc4ccccc4)cc3C)c2cc1OC` gave an inhibition of 6% (enzyme activity; inhibitor; 1 µM).
With `Cc1ccc(NC(=O)c2ccc(C)c(C(F)(F)F)c2)cc1C#Cc1nn(C2CCC(O)CC2)c2ncnc(N)c12` (stereo not shown) the remaining signal was 94% (cell-free assay; 10 µM).
`CN(c1ccnc(CNc2nc(Nc3ccc4c(c3)CC(=O)N4)ncc2C(F)(F)F)n1)S(C)(=O)=O` gave a remaining binding of 100% (cell-free assay; competition with immobilised ligand; 1 µM).
For `CNC(=O)c1cc(Oc2ccc(NC(=O)Nc3ccc(Cl)c(C(F)(F)F)c3)cc2)ccn1`, the inhibition was -4% (enzyme activity; inhibitor; 0.3 µM).
For `Cn1c2c(c3ccc(Cl)c(Cl)c31)C(C#N)C1(CCN(C(=O)OC(C)(C)C)CC1)NC2=O` (racemic), the ΔTm was -0.1 °C (thermal stability; DSF; 10 µM).
The remaining binding of `Cc1cc(NC(=O)c2cccc(S(F)(F)(F)(F)F)c2)cc(-n2ccn3nc(-c4cccnc4)cc23)c1` is reported as 100% (cell-free assay; competition with immobilised ligand; 1 µM).
`Cc1ccc(NC(=O)c2ccc(CN3CCN(C)CC3)cc2)cc1Nc1nc(-c2cccnc2)cs1` has a remaining signal of 102% (cell-free assay; 0.5 µM).
The remaining binding of `Cn1cc(Cl)c2c(Oc3c(F)cc(Nc4cc(Cl)nc(N)n4)cc3F)ccnc21` is reported as 98% (cell-free assay; competition with immobilised ligand; 0.1 µM).
The ΔTm of `N#CC1c2c([nH]c3c(Cl)c(Cl)ccc23)C(=O)NC12CCCCC2` (racemic) is reported as -0.7 °C (thermal stability; DSF; 10 µM).
With `O=C(N1CCS(=O)(=O)CC1)N1C[C@H](c2ccc(OC(F)(F)F)cc2)C[C@H](c2nc(C3CC3)no2)C1` the remaining binding was 100% (cell-free assay; competition with immobilised ligand; 1 µM).
`CN1CCC2(CC1)NC(=O)c1c(c3ccc(Cl)c(Cl)c3n1C)C2C#N` (racemic) has a ΔTm of 0 °C (thermal stability; DSF; 10 µM).
`CC/C(=N\NC(=O)NCc1cccc(O)c1)c1ccc(O)c(C)c1O` gave an inhibition of 22.8% (enzyme activity; inhibitor; 0.1 µM).
`Cc1ccc(C(=O)Nc2ccc(CN3CCN(C)CC3)c(C(F)(F)F)c2)cc1C#Cc1cnc2cccnn12` has a remaining activity of 100% (enzyme activity; inhibitor; 23.5 nM).
`Cn1c2c(Cl)c(Cl)ccc2c2cc[nH]c(=O)c21` gave a ΔTm of 0 °C (thermal stability; DSF; 10 µM).
For `Cc1sc(C(=O)NC2COC2)cc1-n1cc(NC(=O)Nc2c(F)cccc2Cl)cn1`, the remaining activity was 94.8% (enzyme activity; inhibitor; 10 µM).
`O=C(Nc1ccc(Oc2ccc(F)cc2)cc1)N1CCc2ncccc2[C@H]1c1ccc(F)cc1` has a remaining binding of 95% (cell-free assay; competition with immobilised ligand; 1 µM).
With `Cc1ccc(C(=O)NCc2ccsc2)cc1C#Cc1cn(C(C)C)c2ncnc(N)c12` the activity vs control was 79% (enzyme activity; inhibitor; 1 µM).
